Shown are actives, neighbours in structure and some others; about 2.2% of the full set was active somewhere.
PHOSPHO1 block = inhibitors of human PHOSPHO1 phosphatase. recombinant PHOSPHO1, absorbance phosphatase assay. hit rate 1.1% among 290,000. inhibition, % at 13.3 µM. Q8TCT1; in the data active = inhibition above about 60%
Target sequence (Q8TCT1 whole entry, looked up): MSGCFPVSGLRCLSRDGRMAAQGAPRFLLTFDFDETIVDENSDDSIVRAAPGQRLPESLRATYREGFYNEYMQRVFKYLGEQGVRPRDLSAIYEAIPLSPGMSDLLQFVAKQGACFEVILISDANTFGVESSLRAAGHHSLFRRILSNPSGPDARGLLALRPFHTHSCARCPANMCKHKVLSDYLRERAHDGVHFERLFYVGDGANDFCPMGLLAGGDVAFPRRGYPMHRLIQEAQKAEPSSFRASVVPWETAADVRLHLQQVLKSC
IMP-1 inh-1 = blocks Pseudomonas aeruginosa IMP-1 metallo-beta-lactamase; purified IMP-1, nitrocefin hydrolysis, epi-absorbance fluorescence; inhibition, % at 5.6 µM; hit rate 0.45% among 290,000; AID 1556;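 active = inhibition above the mean plus 3 SD of all compounds in the same screening run, cut at about 4.5% in these data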;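 note: 0% = IMP-1 with DMSO and 100% = DMSO wells lacking enzyme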
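System – purified recombinant IMP-1 beta-lactamase · Input – IMP-1 dispensed at 0.2 nM · Timing – 15 min preincubation plus 25 min reaction at 25 °C · Signal – Epi-absorbance fluorescence, 480 nm excitation, 530 nm emission · Measure – percent IMP-1 inhibition derived from blank-referenced optical density · Controls – Enzyme-plus-DMSO low control, enzyme-free DMSO high control · Replication – singlicate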
PvdQ acylase = P. aeruginosa PvdQ acylase inhibition | purified PvdQ acylase, fluorescence plate reader | inhibition, % at 10 µM | hit rate 0.063% among 340,000 | AID 488965; in the data active = inhibition above about 30%, passing the limit was not always enough;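 note: 0% = vehicle neutral wells and 100% = reference inhibitor wells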
VIM-2 inhibitor = inhibitors of Pseudomonas aeruginosa VIM-2 metallo-beta-lactamase; purified VIM-2, nitrocefin hydrolysis, epi-absorbance fluorescence; inhibition, % at 5.6 µM; hit rate 0.89% among 290,000;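 active = inhibition above the mean of all tested compounds plus 3 SD, cutoff set per screening run, cut at about 7.5% in these data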;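 note: red hydrolysis product quenches plate fluorescence so inhibitors raise well fluorescence; 0% = enzyme with DMSO and 100% = DMSO without enzyme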
Yeast superoxide = yeast age-related superoxide inhibition as caloric restriction mimetic | AID 2690 | hit rate 0.18% among 330,000 | superoxide response (% of plate mean), % at 10 µM | S. cerevisiae aged cells, superoxide DHE fluorescence; active compounds read low;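 active = superoxide response under a set limit, about three screen SD below normal, cut at about 65% in these data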;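 note: yeast aged for seven days with compound at 30 °C before DHE staining; 100% = average MFI of all compound-treated wells on the plate with controls excluded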
IMP-1 inh-2 = blocks IMP-1 metallo-beta-lactamase in VIM-2 selectivity screen; shares compounds with VIM-2 inhibitor; purified IMP-1, nitrocefin hydrolysis, epi-absorbance fluorescence; inhibition, % at 5.6 µM; 1,300 tested, under 10 active; AID 1856; call rule not given here;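 note: 0% = enzyme with vehicle and 100% = vehicle without enzyme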
VIM-2 FRET inh = VIM-2 FRET inhibition, artifact counter-screen; hit rate 23% among 1,300; inhibition, % at 5.6 µM; shares compounds with VIM-2 inhibitor; purified VIM-2, CCF2 FRET substrate hydrolysis; AID 1857;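 active = inhibition above the mean of all tested compounds plus 3 SD, cut at about 19% in these data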;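 note: 0% = VIM-2 plus DMSO and 100% = no enzyme wells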
TEM-1 counter = selectivity counter-screen for VIM-2 inhibitors: E. coli TEM-1 inhibitors; shares compounds with VIM-2 inhibitor; Purified TEM-1, nitrocefin hydrolysis, epi-absorbance fluorescence; inhibition, % at 5.6 µM; hit rate 3% among 1,300;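 active = inhibition above that campaign's mean inhibition plus 3 SD, cut at about 0.46% in these data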;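 note: 0% = TEM-1 with DMSO and 100% = TEM-1 with 100 µM potassium clavulanate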
VIM-2 confirm 2 = confirmation of P. aeruginosa VIM-2 metallo-beta-lactamase inhibitors | shares compounds with VIM-2 inhibitor | purified VIM-2, nitrocefin hydrolysis, epi-absorbance | inhibition, % at 5.6 µM | hit rate 96% among 1,300 | AID 2187;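 active = inhibition of the VIM-2 beta-lactamase enzyme above about 11% from the earlier first-round screen, limit read from the data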;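 note: 0% = VIM-2 with DMSO and 100% = buffer wells without enzyme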
The depositor's hits bear a star.

Cc1c(C#N)c(=O)oc2ccc3ccccc3c12 was read as PHOSPHO1 block 11, IMP-1 inh-1 -2, PvdQ acylase -19, VIM-2 inhibitor 31*, Yeast superoxide 103, IMP-1 inh-2 -4, VIM-2 FRET inh 5, TEM-1 counter -9 and VIM-2 confirm 2 11*.
For COCCCN1C(=O)N(c2ccccc2)C(=O)C1CC(=O)Nc1ccccc1 (configuration not stated) the results were PHOSPHO1 block 26, IMP-1 inh-1 -5, PvdQ acylase -9, VIM-2 inhibitor -2 and Yeast superoxide 116.
`O=C(NC(=S)NCc1ccccc1)c1cccs1` gave PHOSPHO1 block 17, IMP-1 inh-1 0, PvdQ acylase 10, VIM-2 inhibitor -2 and Yeast superoxide 107.
`Cc1c(OC(C)C(=O)NCc2ccncc2)ccc2c3c(c(=O)oc12)CCCC3` (configuration not stated) gave PHOSPHO1 block 26, IMP-1 inh-1 -2, PvdQ acylase -17, VIM-2 inhibitor 51*, Yeast superoxide 83, IMP-1 inh-2 -3, VIM-2 FRET inh 17, TEM-1 counter -11 and VIM-2 confirm 2 62*.
For Cc1cccn2c(=O)c3cc(C(=O)N4CCCC(C)C4)sc3nc12 (configuration not stated) the results were PHOSPHO1 block 10, IMP-1 inh-1 -4, PvdQ acylase -15, VIM-2 inhibitor 15*, Yeast superoxide 109, IMP-1 inh-2 -3, VIM-2 FRET inh -2, TEM-1 counter -7 and VIM-2 confirm 2 21*.
For CCCCN(CC)CCCNC(=O)c1cc2c(=O)n(CC)c3ccccc3c2s1 the results were PHOSPHO1 block 29, IMP-1 inh-1 -2, PvdQ acylase 2, VIM-2 inhibitor 12*, Yeast superoxide 108, IMP-1 inh-2 -2, VIM-2 FRET inh -1, TEM-1 counter -6 and VIM-2 confirm 2 22*.
Screening Cc1ccc(CSc2ncnc3c2cnn3-c2ccccc2)cc1 returned PHOSPHO1 block 15, IMP-1 inh-1 -3, PvdQ acylase 20, VIM-2 inhibitor -2 and Yeast superoxide 89.
CCOC(=O)c1sc(NC(=O)CSc2nc(C)cc(C)n2)c(C#N)c1C was read as PHOSPHO1 block 11, IMP-1 inh-1 -1, PvdQ acylase -20, VIM-2 inhibitor -1 and Yeast superoxide 88.
For Cc1cccc(Nc2c3c(nc4ncnn24)CCC3)c1 the results were PHOSPHO1 block 53, IMP-1 inh-1 -2, PvdQ acylase -4, VIM-2 inhibitor 13*, Yeast superoxide 96, IMP-1 inh-2 -3, VIM-2 FRET inh -5, TEM-1 counter -5 and VIM-2 confirm 2 29*.
CCCn1nc(C(=O)NNC(=O)CSC(C)C(=O)Nc2cc(C)on2)c2ccccc2c1=O (configuration not stated) was read as PHOSPHO1 block -12, IMP-1 inh-1 -2, PvdQ acylase 15, VIM-2 inhibitor -5 and Yeast superoxide 103.
O=C1Nc2cc(C(=O)NCCCN3CCCC3)ccc2S/C1=C/c1ccccc1F was read as PHOSPHO1 block 22, IMP-1 inh-1 -3, PvdQ acylase 2, VIM-2 inhibitor 33*, Yeast superoxide 120, IMP-1 inh-2 -3, VIM-2 FRET inh 54*, TEM-1 counter -7 and VIM-2 confirm 2 38*.
CCOc1c(Br)cc(/C=C(\C#N)C(=O)NC2CC2)cc1OC was read as PHOSPHO1 block 4, IMP-1 inh-1 0, PvdQ acylase -10, VIM-2 inhibitor -2 and Yeast superoxide 95.
CCOC(=O)c1c(C)[nH]c(C(=O)N2CCN(c3ccc(OC)cc3)CC2)c1C was read as PHOSPHO1 block 32, IMP-1 inh-1 -2, PvdQ acylase -7, VIM-2 inhibitor -1 and Yeast superoxide 99.
For O=C(OCC(=O)N1CCN(C(=O)c2ccco2)CC1)c1cc(-c2ccco2)nc2ccccc12 the results were PHOSPHO1 block 69*, IMP-1 inh-1 1, PvdQ acylase 0, VIM-2 inhibitor 15*, Yeast superoxide 145, IMP-1 inh-2 -4, VIM-2 FRET inh -19, TEM-1 counter -7 and VIM-2 confirm 2 11*.
